Laboratory results as given in ChEMBL document CHEMBL3259701, “Siderophore receptor-mediated uptake of lactivicin analogues in gram-negative bacteria” (J Med Chem, 2014).
Values after ≈ are worked out from the molar mass of the structure shown.

Tests used:
Format in all cases: functional
Pseudomonas aeruginosa [1] = test: Antibacterial activity against Pseudomonas aeruginosa PAO1 harboring siderophore receptor piuA and fpvA double mutant in medium containing aztreonam and low-Fe by CLSI broth microdilution method
Pseudomonas aeruginosa [2] = test: Antibacterial activity against Pseudomonas aeruginosa PAO1 harboring siderophore receptor piuA, pfeA and pirA mutant in medium containing low-Fe by CLSI broth microdilution method
In short: (§1)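 MIC by CLSI broth microdilution in a modified Mueller Hinton broth depleted of iron to mimic the low-iron in vivo environment. Tested against PAO1 and isogenic strains lacking one or more siderophore receptors.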

Klebsiella pneumoniae = test: Antibacterial activity against Klebsiella pneumoniae KP-3700 by CLSI broth microdilution method
Pseudomonas aeruginosa [3] = test: Ratio of MIC for Pseudomonas aeruginosa PAO1 harboring siderophore receptor piuA mutant to MIC for wild type Pseudomonas aeruginosa PAO1 in medium containing low-Fe by CLSI broth microdilution method
In short: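 CLSI broth microdilution MICs in a modified Mueller-Hinton broth depleted of iron to mimic low in vivo iron. Tested against wild-type PAO1 and isogenic siderophore receptor knockout strains. Reported as the knockout-strain MIC divided by the PAO1 MIC in the same iron-depleted medium.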

Pseudomonas aeruginosa [4] = test: Ratio of MIC for Pseudomonas aeruginosa PAO1 harboring siderophore receptor piuA and fpvA double mutant to MIC for wild type Pseudomonas aeruginosa PAO1 in Mueller-Hinton broth medium by CLSI broth microdilution method
In short: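 Broth microdilution MIC per CLSI in standard Mueller-Hinton broth, run against wild-type P. aeruginosa PAO1 and isogenic PAO1 strains lacking one or more siderophore receptors. Value is the mutant-strain MIC divided by the PAO1 MIC.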

Pseudomonas aeruginosa [5] = test: Antibacterial activity against Pseudomonas aeruginosa PAO1 in medium containing aztreonam and low-Fe by CLSI broth microdilution method
Pseudomonas aeruginosa [6] = test: Antibacterial activity against Pseudomonas aeruginosa PAO1 harboring siderophore receptor piuA and pfeA double mutant in medium containing low-Fe by CLSI broth microdilution method; in short: as §1
Pseudomonas aeruginosa [7] = test: Antibacterial activity against Pseudomonas aeruginosa PAO1 harboring siderophore receptor pirA and pfeA double mutant in Mueller-Hinton broth medium by CLSI broth microdilution method
In short: (§2)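 MIC by CLSI broth microdilution in standard Mueller Hinton broth. Tested against wild-type P. aeruginosa PAO1 and an isogenic panel lacking one or more siderophore receptors.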

Pseudomonas aeruginosa [8] = test: Antibacterial activity against Pseudomonas aeruginosa PAO1 harboring siderophore receptor pirA and pfeA double mutant in medium containing aztreonam and low-Fe by CLSI broth microdilution method
Pseudomonas aeruginosa [9] = test: Antibacterial activity against Pseudomonas aeruginosa PAO1 harboring siderophore receptor piuA and pfeA double mutant in medium containing aztreonam and low-Fe by CLSI broth microdilution method
Pseudomonas aeruginosa [10] = test: Antibacterial activity against Pseudomonas aeruginosa PAO1 harboring siderophore receptor piuA and pirA double mutant in medium containing low-Fe by CLSI broth microdilution method; in short: as §1
Pseudomonas aeruginosa [11] = test: Ratio of MIC for Pseudomonas aeruginosa PAO1 harboring siderophore receptor fpvA mutant in MHB medium to MIC for Pseudomonas aeruginosa PAO1 harboring siderophore receptor fpvA mutant in medium containing low-Fe by CLSI broth microdilution method
Pseudomonas aeruginosa [12] = test: Antibacterial activity against Pseudomonas aeruginosa PAO1 harboring siderophore receptor pfeA mutant in Mueller-Hinton broth medium by CLSI broth microdilution method; in short: as §2
Pseudomonas aeruginosa [13] = test: Ratio of MIC for Pseudomonas aeruginosa PAO1 harboring siderophore receptor piuA and pfeA double mutant to MIC for wild type Pseudomonas aeruginosa PAO1 in medium containing aztreonam and low-Fe by CLSI broth microdilution method
Pseudomonas aeruginosa [14] = test: Ratio of MIC for Pseudomonas aeruginosa PAO1 harboring siderophore receptor fpvA mutant to MIC for wild type Pseudomonas aeruginosa PAO1 in medium containing aztreonam and low-Fe by CLSI broth microdilution method
Escherichia coli [15] = test: Antibacterial activity against Escherichia coli DH5alpha expressing beta-lactamase OXA-24/40 by CLSI broth microdilution method; details: DH5[alpha]
Pseudomonas aeruginosa [16] = test: Antibacterial activity against Pseudomonas aeruginosa PAO1 harboring siderophore receptor piuA and fptA double mutant in medium containing aztreonam and low-Fe by CLSI broth microdilution method
Pseudomonas aeruginosa [17] = test: Antibacterial activity against Pseudomonas aeruginosa PAO1 in Mueller-Hinton broth medium by CLSI broth microdilution method; in short: as §2
Pseudomonas aeruginosa [18] = test: Ratio of MIC for Pseudomonas aeruginosa PAO1 harboring siderophore receptor fptA mutant to MIC for wild type Pseudomonas aeruginosa PAO1 in Mueller-Hinton broth medium by CLSI broth microdilution method
In short: (§3)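 Receptor-deficient PAO1 strain MIC divided by parent PAO1 MIC. Both MICs were obtained by CLSI broth microdilution in standard Mueller Hinton broth. A shift greater than 4× was taken to indicate that the deleted receptor(s) take part in drug uptake.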

Pseudomonas aeruginosa [19] = test: Ratio of MIC for Pseudomonas aeruginosa PAO1 harboring siderophore receptor fptA mutant to MIC for wild type Pseudomonas aeruginosa PAO1 in medium containing low-Fe by CLSI broth microdilution method
In short: (§4)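 Ratio of strain MIC to PAO1 MIC. Both MICs were obtained by CLSI broth microdilution in iron-depleted modified Mueller Hinton broth. A shift greater than 4× versus the parent was read as the deleted receptor(s) taking part in uptake.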

Pseudomonas aeruginosa [20] = test: Ratio of MIC for wild type Pseudomonas aeruginosa PAO1 in MHB medium to MIC for wild type Pseudomonas aeruginosa PAO1 in medium containing low-Fe by CLSI broth microdilution method
In short: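 MICs for wild-type P. aeruginosa PAO1 were determined by CLSI broth microdilution in standard Mueller Hinton broth and, in parallel, in a modified broth depleted of iron to mimic the low-iron in vivo environment. The ratio compares the MIC in standard MHB with the MIC in iron-depleted broth.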

Pseudomonas aeruginosa [21] = test: Antibacterial activity against Pseudomonas aeruginosa PAO1 harboring siderophore receptor fptA mutant in Mueller-Hinton broth medium by CLSI broth microdilution method; in short: as §2
Escherichia coli [22] = test: Antibacterial activity against Escherichia coli DH5alpha expressing beta-lactamase NDM-1 by CLSI broth microdilution method; details: DH5[alpha]
Pseudomonas aeruginosa [23] = test: Antibacterial activity against Pseudomonas aeruginosa PAO1 harboring siderophore receptor piuA mutant in Mueller-Hinton broth medium by CLSI broth microdilution method; in short: as §2
Pseudomonas aeruginosa [24] = test: Antibacterial activity against Pseudomonas aeruginosa PAO1 harboring siderophore receptor piuA and fptA double mutant in Mueller-Hinton broth medium by CLSI broth microdilution method; in short: as §2
Pseudomonas aeruginosa [25] = test: Antibacterial activity against Pseudomonas aeruginosa PAO1 by CLSI broth microdilution method
Pseudomonas aeruginosa [26] = test: Ratio of MIC for Pseudomonas aeruginosa PAO1 harboring siderophore receptor pfeA mutant to MIC for wild type Pseudomonas aeruginosa PAO1 in Mueller-Hinton broth medium by CLSI broth microdilution method; in short: as §3
Escherichia coli [27] = test: Antibacterial activity against Escherichia coli DH5alpha expressing beta-lactamase TEM-24 by CLSI broth microdilution method; details: DH5[alpha]
Pseudomonas aeruginosa [28] = test: Antibacterial activity against Pseudomonas aeruginosa PAO1 harboring siderophore receptor pirA mutant in medium containing aztreonam and low-Fe by CLSI broth microdilution method
Escherichia coli [29] = test: Antibacterial activity against Escherichia coli DH5alpha expressing beta-lactamase VIM-2 by CLSI broth microdilution method; details: DH5[alpha]
Pseudomonas aeruginosa [30] = test: Ratio of MIC for Pseudomonas aeruginosa PAO1 harboring siderophore receptor pirA mutant to MIC for wild type Pseudomonas aeruginosa PAO1 in medium containing low-Fe by CLSI broth microdilution method; in short: as §4

With CC(C)(O/N=C(\C(=O)N[C@H]1CON(C2(C(=O)O)C[C@H](N3C(=O)c4cc(O)c(O)cc4C3=O)C(=O)O2)C1=O)c1csc(N)n1)C(=O)O (stereo partly specified) the MIC (Pseudomonas aeruginosa [1]) was 4 µg/mL (≈ 6.04 µM), the MIC (Pseudomonas aeruginosa [2]) was 0.25 µg/mL (≈ 0.377 µM) and the MIC (Klebsiella pneumoniae) was 0.5 µg/mL (≈ 0.755 µM). For the same compound, the Ratio (Pseudomonas aeruginosa [3]) was “>=4”, the Ratio (Pseudomonas aeruginosa [4]) was 32 and the MIC (Pseudomonas aeruginosa [5]) was 4 µg/mL (≈ 6.04 µM). It also gave an MIC (Pseudomonas aeruginosa [6]) of 0.125 µg/mL (≈ 0.189 µM), an MIC (Pseudomonas aeruginosa [7]) of 0.5 µg/mL (≈ 0.755 µM) and an MIC (Pseudomonas aeruginosa [8]) of 4 µg/mL (≈ 6.04 µM). For the same compound, the MIC (Pseudomonas aeruginosa [9]) was 4 µg/mL (≈ 6.04 µM), the MIC (Pseudomonas aeruginosa [10]) was 0.25 µg/mL (≈ 0.377 µM) and the Ratio (Pseudomonas aeruginosa [11]) was 512. For the same compound, the MIC (Pseudomonas aeruginosa [12]) was 0.5 µg/mL (≈ 0.755 µM), the Ratio (Pseudomonas aeruginosa [13]) was 1 and the Ratio (Pseudomonas aeruginosa [14]) was 0.5. For the same compound, the MIC (Escherichia coli [15]) was 0.03 µg/mL (≈ 0.0453 µM), the MIC (Pseudomonas aeruginosa [16]) was 4 µg/mL (≈ 6.04 µM) and the MIC (Pseudomonas aeruginosa [17]) was 0.5 µg/mL (≈ 0.755 µM). For the same compound, the Ratio (Pseudomonas aeruginosa [18]) was 8, the Ratio (Pseudomonas aeruginosa [19]) was “>=2” and the Ratio (Pseudomonas aeruginosa [20]) was 16. For the same compound, the MIC (Pseudomonas aeruginosa [21]) was 4 µg/mL (≈ 6.04 µM), the MIC (Escherichia coli [22]) was 0.03 µg/mL (≈ 0.0453 µM) and the MIC (Pseudomonas aeruginosa [23]) was 8 µg/mL (≈ 12.1 µM). The MIC (Pseudomonas aeruginosa [24]) was 8 µg/mL (≈ 12.1 µM), the MIC (Pseudomonas aeruginosa [25]) was 0.5 µg/mL (≈ 0.755 µM) and the Ratio (Pseudomonas aeruginosa [26]) was 1. It also gave an MIC (Escherichia coli [27]) of 0.06 µg/mL (≈ 0.0906 µM), an MIC (Pseudomonas aeruginosa [28]) of 4 µg/mL (≈ 6.04 µM) and an MIC (Escherichia coli [29]) of 0.015 µg/mL (≈ 0.0226 µM). The Ratio (Pseudomonas aeruginosa [30]) was 1.
